In ChEMBL document CHEMBL1146489, “Aspochalasins I, J, and K: three new cytotoxic cytochalasans of Aspergillus flavipes from the rhizosphere of Ericameria laricifolia of the Sonoran Desert” (J Nat Prod, 2004):

Assays:
Format in all cases: functional, cell-based
NCI-H460 = assay: Cytotoxicity against human NCI-H460 cells after 48 hrs by MTT assay; conditions: NCI-H460, 48 h
Procedure, shortened: (§1)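 Human tumour cells (NCI-H460 lung, MCF-7 breast, SF-268 glioma) exposed to compounds for 48 h in RPMI 1640 with 10% fetal bovine serum; viability read by tetrazolium-based colorimetric MTT assay.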

MCF7 = assay: Cytotoxicity against human MCF7 cells after 48 hrs by MTT assay; conditions: MCF7, 48 h; procedure, shortened: as §1
SF-268 = assay: Cytotoxicity against human SF268 cells after 48 hrs by MTT assay; conditions: SF-268, 48 h; procedure, shortened: as §1

SMILES | IC50 (NCI-H460) [µM] | IC50 (MCF7) [µM] | IC50 (SF-268) [µM]
CC1=C[C@@H]2/C=C(\C)CCCC(O)/C=C/C(=O)[C@]23C(=O)N[C@@H](CC(C)C)[C@@H]3[C@@H]1C (stereo partly drawn) | 3.5 | 5 | 9.5
CC(=O)O[C@H]1C(=O)[C@@]2(C)[C@H]([C@H](OC(=O)c3ccccc3)[C@]3(O)C[C@H](OC(=O)[C@H](O)[C@@H](NC(=O)c4ccccc4)c4ccccc4)C(C)=C1C3(C)C)[C@]1(OC(C)=O)CO[C@@H]1C[C@@H]2O [PACLITAXEL] | 0.0095 | – | 0.0217
CC1=C[C@@H]2/C=C(\C)CC[C@H](O)[C@@H](O)/C=C/C(=O)[C@]23C(=O)N[C@@H](CC(C)C)[C@@H]3[C@@H]1C [ASPOCHALASIN C] | 5 | 7.7 | 3.9
CC1=C[C@@H]2/C=C(\C)CCC[C@H](O)/C=C/C(=O)O[C@]23C(=O)N[C@@H](CC(C)C)[C@@H]3[C@@H]1C [ASPOCHALASIN J] | 55.2 | 14.9 | 13.4
CC1=C[C@@H]2/C=C(\C)CC[C@H](O)[C@H](O)/C=C/C(=O)O[C@]23C(=O)N[C@@H](CC(C)C)[C@@H]3[C@@H]1C [ASPOCHALASIN I] | 22.1 | 33.4 | 19.9
CC1=C[C@@H]2/C=C(\C)CC[C@H](O)[C@H](O)[C@@H](O)CC(=O)[C@]23C(=O)N[C@@H](CC(C)C)[C@@H]3[C@@H]1C [ASPOCHALASIN E] | 31.5 | 30.4 | 52.6
CO[C@H]1[C@@H](O)CC/C(C)=C/[C@H]2C=C(C)[C@@H](C)[C@H]3[C@H](CC(C)C)NC(=O)[C@]32C(=O)C[C@@H]1O [ASPOCHALASIN K] | 14.3 | 13.1 | 19.9
CC1=C[C@@H]2/C=C(\C)CC[C@H](O)[C@H](O)/C=C/C(=O)[C@]23C(=O)N[C@@H](CC(C)C)[C@@H]3[C@@H]1C [ASPOCHALASIN D] | 3.4 | 5.3 | 5
